According to ChEMBL document CHEMBL1134529, “4-Hydroxy-5,6-dihydropyrones as inhibitors of HIV protease: the effect of heterocyclic substituents at C-6 on antiviral potency and pharmacokinetic parameters” (J Med Chem, 2001):
Where “and” joins values, the source holds several entries; their conditions need not be identical. Identical values can stand only once.

Tests used:
[1] = system: Human immunodeficiency virus 1; assay: Antiviral activity in HIV infected CEM cells as effective concentration at which 50% of the cells are protected from cytopathic effect.; assay type: functional, organism-based; conditions: Human immunodeficiency virus 1, CCRF-CEM
In short: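 HIV-IIIB-infected human lymphocyte-derived CEM cells. EC50 is the drug concentration at which 50% of cells are protected from HIV cytopathic effects. Testing was done at Southern Research Institute.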

[2] = biological target: Human immunodeficiency virus type 1 protease (Human immunodeficiency virus 1, UniProt Q72874); assay: HIV-1 protease inhibition.
In short: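 Affinity-purified HIV-1 protease (1.5 nM final) with 40 µM peptide substrate His-Lys-Ala-Arg-Val-Leu-(p-NO2-Phe)-Glu-Ala-Nle-Ser-NH2 and 1.0% DMSO. Buffer: 80 mM MES, 160 mM NaCl, 1.0 mM DTT, 1.0 mM EDTA, 0.1% PEG 8000, pH 6.2. Incubated 60 min at 37 °C, then quenched with TFA (2% final). Products separated by reverse-phase HPLC and read at 220 nm. Percent control derived from % conversion with vs without inhibitor; IC50 then determined.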

[3] = Toxicity measured in CEM cells in the absence of virus.; assay type: cell-based; conditions: human, CEM cells (CCRF-CEM); read-out: TC50 (the source's name)
[4] = compound was evaluated for pharmacokinetic parameter, Tmax; assay type: ADME, organism-based; conditions: in vivo
In short: (§1)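 Species-dependent dosing. Mice: 25 mg/kg po in 20% 0.1 N NaOH/80% 0.5% methylcellulose; values from a pool of five mice; plasma levels by HPLC. Rats: 10 mg/kg po by capsule or pH 7.4-buffered solution; average of two animals. Dogs: 10 mg/kg in saline (sodium salt) or pH 10-buffered 0.1 NaOH (free acid).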

[5] = compound was evaluated for pharmacokinetic parameter, half life period (T1/2); assay type: ADME, organism-based; conditions: in vivo; in short: as §1
[6] = Compound was evaluated for pharmacokinetic parameter, Cmax in rat at 25 mg/kg po; assay type: ADME, organism-based; set-up: dose 25 mg/kg, route oral; conditions: in vivo
[7] = Bioavailability; assay type: ADME, organism-based; conditions: eutheria, in vivo
In short: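 Dogs dosed at 10 mg/kg. Vehicle was either the sodium salt in normal saline or the free acid in 0.1 NaOH buffered to pH 10, depending on compound.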

[8] = Compound was evaluated for pharmacokinetic parameter, Cmax; assay type: ADME, organism-based; conditions: in vivo
[9] = Compound was evaluated for pharmacokinetic parameter, half life period (T1/2); assay type: ADME, organism-based; conditions: in vivo
[10] = Compound was evaluated for pharmacokinetic parameter, Tmax; assay type: ADME, organism-based; conditions: in vivo
[11] = Compound was evaluated for pharmacokinetic parameter, area under curve (AUC); assay type: ADME; set-up: unit not given here
[12] = Compound was evaluated for pharmacokinetic parameter, Cmax in rat at 10 mg/kg po; conditions: in vivo
[13] = compound was evaluated for pharmacokinetic parameter, area under curve (AUC); assay type: ADME; in short: as §1

Row | SMILES | EC50 [1] [nM] | IC50 [2] [nM] | CC50 [3] [nM] | further results
1 | Cc1cc(SC2=C(O)O[C@](CCc3ccc(N)cc3)(C(C)C)CC2=O)c(C(C)(C)C)cc1CO |  | 0.11 | 210000 | Cmax [8]: 26.5 µM; half-life [9]: 132 min; Tmax [4]: 30 min; Tmax [10]: 30 min; half-life [5]: 222 min; AUC [11]: 82; bioavailability [7]: 33%
2 | Cc1cc(SC2=C(O)OC(CCc3ccncc3)(C(C)C)CC2=O)c(C(C)(C)C)cc1CO (stereo not given) | 1500 | 1.5 | 296000 | 
3 | Cc1cc(SC2=C(O)OC(CCc3ccc4[nH]ccc4c3)(C(C)C)CC2=O)c(C(C)(C)C)cc1CO (stereo not given) | 680 | 0.98 | 46000 | 
4 | Cc1csc(CCC2(C(C)C)CC(=O)C(Sc3cc(C)c(CO)cc3C(C)(C)C)=C(O)O2)n1 (stereo not given) | 800 | 0.45 | 171000 | 
5 | Cc1cc(SC2=C(O)OC(CCc3ccsc3CO)(C(C)C)CC2=O)c(C(C)(C)C)cc1CO (stereo not given) | 920 | 14 | 200000 | 
6 | Cc1cc(SC2=C(O)OC(CCc3c[nH]c4ccccc34)(C(C)C)CC2=O)c(C(C)(C)C)cc1CO (stereo not given) | 370 | 0.72 | 46000 | 
7 | Cc1cc(SC2=C(O)OC(CCc3nc4ccccc4s3)(C(C)C)CC2=O)c(C(C)(C)C)cc1CO (stereo not given) | 1500 | 1.4 | 62000 | 
8 | O=c1cc(-c2ccccc2)oc(O)c1Sc1ccccc1 |  | 3000 |  | 
9 | CC(=O)Nc1nc(CCC2(C(C)C)CC(=O)C(Sc3cc(C)c(CO)cc3C(C)(C)C)=C(O)O2)cs1 (stereo not given) | 23000 | 18 | 210000 | 
10 | Cc1cc(SC2=C(O)OC(CCc3cncnc3)(C(C)C)CC2=O)c(C(C)(C)C)cc1CO (stereo not given) | 1200 | 17 | > 200000 | 
11 | Cc1cc(SC2=C(O)OC(CCc3cccnc3)(C(C)C)CC2=O)c(C(C)(C)C)cc1CO (stereo not given) |  | 0.94 |  | Tmax [10]: 30 min
12 | Cc1cc(SC2=C(O)OC(CCc3csc(C(C)C)n3)(C(C)C)CC2=O)c(C(C)(C)C)cc1CO (stereo not given) | 23000 | 1.6 | 91000 | 
13 | Cc1cc(SC2=C(O)OC(CCc3cnc(N)nc3)(C(C)C)CC2=O)c(C(C)(C)C)cc1CO (stereo not given) | 5700 |  | > 200000 | 
14 | Cc1cc(SC2=C(O)OC(CCc3scnc3C(C)C)(C(C)C)CC2=O)c(C(C)(C)C)cc1CO (stereo not given) | 1200 | 0.8 | 102000 | 
15 | Cc1cc(SC2=C(O)OC(CCc3ccccn3)(C(C)C)CC2=O)c(C(C)(C)C)cc1CO (stereo not given) | 1500 | 1.2 | 249000 | 
16 | Cc1cc(SC2=C(O)OC(CCc3ccc(CO)s3)(C(C)C)CC2=O)c(C(C)(C)C)cc1CO (stereo not given) | 2500 | 0.58 | 182000 | 
17 | Cc1nc(CCC2(C(C)C)CC(=O)C(Sc3cc(C)c(CO)cc3C(C)(C)C)=C(O)O2)cs1 (stereo not given) | 4500 | 13 | 210000 | 
18 | Cc1cc(SC2=C(O)OC(CCc3scnc3C)(C(C)C)CC2=O)c(C(C)(C)C)cc1CO (stereo not given) | 370 |  | 164000 | Tmax [4]: 15 min; Cmax [12]: 0.77 µM
19 | Cc1cc(SC2=C(O)OC(CCc3csc(CO)c3)(C(C)C)CC2=O)c(C(C)(C)C)cc1CO (stereo not given) | 18000 | 0.19 | 210000 | 
20 | Cc1cc(SC2=C(O)OC(CCc3ncsc3C(C)C)(C(C)C)CC2=O)c(C(C)(C)C)cc1CO (stereo not given) | 10000 | 5.8 | 52000 | 
21 | Cc1cc(SC2=C(O)OC(CCc3nc(C(C)C)cs3)(C(C)C)CC2=O)c(C(C)(C)C)cc1CO (stereo not given) | 33000 | 14 | 84000 | 
22 | Cc1cc(SC2=C(O)OC(CCc3ccc(N)cc3)(C(C)C)CC2=O)c(C(C)(C)C)cc1CO (racemic) | 500 | 0.43 | > 100000 | Cmax [8]: 23 µM; half-life [9]: 132 min; Tmax [10]: 30 min; AUC [11]: 42

More lines, main results first:

Row | EC50 [1] [nM] | IC50 [2] [nM] | SMILES | CC50 [3] [nM] | further results
23 | 14000 | 11.5 | Cc1cc(SC2=C(O)O[C@@](CCc3ccsc3)(C(C)C)CC2=O)c(C(C)(C)C)cc1CO | 95000 | 
24 | 120 | 0.13 | Cc1cc(SC2=C(O)O[C@](CCc3ccsc3)(C(C)C)CC2=O)c(C(C)(C)C)cc1CO | 91000 | Tmax [4]: 30 min; T1/2 [5]: 690 min and 324 min; Cmax [6]: 14.7 µM; bioavailability [7]: 88%
25 | 260 | 0.41 | Cc1cc(SC2=C(O)OC(CCc3cscc3C)(C(C)C)CC2=O)c(C(C)(C)C)cc1CO (stereo not given) | 51000 | 
26 | 5600 | 0.28 | Cc1cc(SC2=C(O)OC(CCc3cc[nH]n3)(C(C)C)CC2=O)c(C(C)(C)C)cc1CO (stereo not given) | 320000 | 
27 | 89000 | 70 | Cc1cc(SC2=C(O)OC(CCc3c[nH]cn3)(C(C)C)CC2=O)c(C(C)(C)C)cc1CO (stereo not given) | 200000 | 
28 | 300 | 0.17 | Cc1cc(SC2=C(O)OC(CCc3ccsc3)(C(C)C)CC2=O)c(C(C)(C)C)cc1CO (stereo not given) | 110000 | Cmax [8]: 39.6 µM; half-life [9]: 210 min; Tmax [4]: 30 min; Tmax [10]: 30 min; half-life [5]: 564 min; AUC [11]: 221; Cmax [12]: 11.2 µM; AUC [13]: 21 µg/h/mL
29 | 750 | 0.78 | Cc1cc(SC2=C(O)OC(CCc3ccco3)(C(C)C)CC2=O)c(C(C)(C)C)cc1CO (stereo not given) | 190000 | 
30 | 1900 | 19 | Cc1cnc(CCC2(C(C)C)CC(=O)C(Sc3cc(C)c(CO)cc3C(C)(C)C)=C(O)O2)s1 (stereo not given) | 210000 | 
31 | 700 | 0.57 | Cc1cc(SC2=C(O)OC(CCc3nccs3)(C(C)C)CC2=O)c(C(C)(C)C)cc1CO (stereo not given) | 216000 | Cmax [8]: 33 µM; half-life [9]: 198 min; Tmax [4]: 15 min; Tmax [10]: 30 min; half-life [5]: 732 min; AUC [11]: 132; Cmax ([12]; read-out: Cmax): 2.7 µM; AUC [13]: 10000 ng·h/mL
32 | 500 | 0.35 | Cc1cc(SC2=C(O)OC(CCc3cccs3)(C(C)C)CC2=O)c(C(C)(C)C)cc1CO (stereo not given) | 81000 | 
33 | 1900 | 0.24 | Cc1cc(SC2=C(O)OC(CCc3cncs3)(C(C)C)CC2=O)c(C(C)(C)C)cc1CO (stereo not given) | 229000 | 
34 | 2800 | 1.3 | Cc1cc(SC2=C(O)OC(CCc3cscn3)(C(C)C)CC2=O)c(C(C)(C)C)cc1CO (stereo not given) | 141000 | 
35 | 1800 | 1.3 | Cc1cc(SC2=C(O)OC(CCc3ncsc3C)(C(C)C)CC2=O)c(C(C)(C)C)cc1CO (stereo not given) | 208000 | 
36 |  | 5 | Cc1cc(SC2=C(O)OC(CCC3CCCO3)(C(C)C)CC2=O)c(C(C)(C)C)cc1CO (stereo not given) |  | 
37 | 1000 | 0.34 | Cc1cc(SC2=C(O)OC(CCc3ccoc3)(C(C)C)CC2=O)c(C(C)(C)C)cc1CO (stereo not given) | 199000 | Cmax [8]: 54.4 µM; half-life [9]: 336 min; Tmax [10]: 30 min; AUC [11]: 241
38 | 280 |  | Cc1cc(SC2=C(O)OC(CCc3sccc3C)(C(C)C)CC2=O)c(C(C)(C)C)cc1CO (stereo not given) | 80000 | 
39 | 3500 | 0.95 | Cc1cc(SC2=C(O)OC(CCc3csc(N)n3)(C(C)C)CC2=O)c(C(C)(C)C)cc1CO (stereo not given) | > 200000 | 
